# The list is not random: actives were taken first. Their share in the collection is about 2.3%.
# SKN-1 inh = C. elegans SKN-1 inhibition | C. elegans VP596 Pgst-4::GFP/RFP ratio, acrylamide-induced, 24 h | inhibition, % at 21.8 µM | 0.49% of 360,000 active | AID 624304;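 active means interference check ratio from 0.5 to 1.5 plus GFP to RFP signal ratio inhibition reaching or exceeding a fixed threshold, cut at about 30% in these data, passing the limit was not always enough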
# Rpn11 inh = inhibitors of human proteasome Rpn11. O00487. human 26S proteasome, Ub4-pepOG fluorescence polarization; 20S core pre-blocked with epoxomicin. inhibition, % at 20 µM. 0.59% of 360,000 active. AID 588493;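 active means inhibition at 20 µM, scaled to each plate's controls, above about 33%, limit read from the data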
# SUMO1-SIM PPI = SUMO1-SIM interaction modulation | 0.33% of 360,000 active | P63165 | SUMO1 binding to a labelled peptide, TR-FRET, 1 h | inhibition, % at 20 µM; in the data active means inhibition above about 37%
# MT1-MMP act inh = inhibitors of human MT1-MMP activation; P50281; HT1080 RFP-PRO-GFP cells, GFP/RFP ratio fluorescence, overnight; percent of plate control window, DMSO zero; GFP/RFP ratio change, % at 20 µM; 0.061% of 360,000 active; AID 651647;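 active means GFP/RFP ratio change of at least 30% with cell ATP level not reduced by more than half and red fluorescence within 50% of control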
#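 Assay system – RFP-PRO-GFP reporter HT1080 cells · Compound dosing – single dose of 20 µM compound, 1% DMSO final · Incubation – overnight compound exposure at 37 °C · Measure – GFP/RFP fluorescence ratio · Benchmarks – DMSO wells and RFP-L50D-GFP cells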
# DNMT1 block = blocks human DNA methyltransferase DNMT1; P26358; DNMT1 molecular beacon, Hinp1I cleavage, fluorescence; inhibition (reported as % activation of signal), % at 10 µM; 0.83% of 360,000 active; in the data active means inhibition above about 50%
# CSN deneddyl inh = blocks human CSN-mediated cullin deneddylation | Q92905 | Purified CSN, SCF-Nedd8-OG deneddylation, fluorescence polarization | inhibition, % at 12.5 µM | 0.38% of 360,000 active | AID 651999;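 active means pattern-corrected inhibition above about 35%, with an unprinted fluorescence ratio check between 0.5 and 1.5, limit read from the data, passing the limit was not always enough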;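 further: 0% = enzyme with substrate and 100% = substrate without enzyme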
#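 Detection – fluorescence polarization · System – HEK293T-derived human Csn5 enzyme · Controls – substrate-only high control, full reaction low control · Timing – 90 min, room temperature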
# * hit, by the source's call; / = not tested or not shown.
SMILES,SKN-1 inh,Rpn11 inh,SUMO1-SIM PPI,MT1-MMP act inh,DNMT1 block,CSN deneddyl inh
Cn1nnnc1Sc1ncnc2scc(-c3ccc(F)cc3)c12,-21,49*,-3,-24,-1,10
CC(C)(/C=N/O)N(O)C=C1C=CC(=O)C=C1,-9,-9,11,-2,-1,0
Cc1ccc(CNc2nc3c([nH]2)c(=O)n(C)c(=O)n3C)cc1,-3,0,50*,0,0,0
Cc1cc(Br)cn2c(Cc3ccsc3)c(C(C)(C)C)nc12,8,-111,-3,-17,-2,-33
CSc1ccc(CNC(=O)C2(C)CCCN(C(C)C)C2)cc1 (stereo unspecified),15,6,9,2,4,0
Cc1ccccc1NC(=O)CCC(=O)OCC(=O)c1cccc([N+](=O)[O-])c1,37*,-2,-27,1,0,-6
COC(=O)C(C(=O)OC)c1ccccc1NS(=O)(=O)c1c(C)cc(C)cc1C,5,/,8,0,/,1
CC(C)C(C(=O)O)N1C(=O)/C(=C/C=C/c2ccco2)SC1=S (stereo unspecified),24,/,108*,7,85*,61
CN(Cc1ccc([N+](=O)[O-])cc1)c1ccccc1,6,-5,-19,0,-1,-4
O=C(O)c1cccc(COc2ccc3c(c2)CCC3)c1,-10,0,3,0,12,-1
COC(=O)c1ccc(=O)n(Cc2ccco2)c1,38*,-1,-1,2,1,0
COc1ccc(Nc2nc(C(=O)NCCCN3CCOCC3)cs2)cc1,33*,5,3,-14,-4,6
COc1ccc(-c2csc(NC(=O)CN3C(=O)NC4(CCCC4)C3=O)n2)cc1OC,-5,1,-2,9,-2,1
Nc1nc2ncccn2c1-c1ccc(F)c(F)c1,-4,/,-15,4,/,1
COc1ccc(NC(=O)c2cc(-c3cc(F)ccc3OC(C)C)n[nH]2)c(C)c1,3,3,5,-5,0,4
O=C(Nc1cccc(NC(=O)c2ccc(-c3ccc(Br)cc3)o2)c1)c1ccco1,19,14,44*,5,-14,6
Cc1ccc(C(=O)Nc2cccc(-c3cnc4ccccc4n3)c2)cc1,12,-4,-3,5,9,-2
CC(=O)Nc1cc(-c2ccccc2)cn2c(-c3cccc(C(C)=O)c3)cnc12,8,9,-13,-4,-13,2
COC(=O)C1=CN(c2ccc(OC)cc2)C(N)=C(C#N)C1c1ccccc1F (stereo unspecified),0,/,4,-2,/,-1
CC(C)CNc1ncnc2c1ncn2[C@H]1CN(CCc2ccccc2)C[C@@H](CO)O1,21,-1,0,3,-6,-1
COc1ccc2c(c1)Cc1sc(NC(=O)c3ccccc3)nc1-2,42*,0,-2,-2,-19,23
Cn1c(N)c(C(=O)COC(=O)c2cc3ccccc3cc2O)c(=O)n(C)c1=O,-6,-3,51*,-4,-19,3
COc1ccc(CC(=O)Nc2cc(S(=O)(=O)N3CCOCC3)ccc2N2CCOCC2)cc1,36*,-1,-2,-7,-3,3
COc1ccc(N/C=C\C(=O)c2ccc(Br)cc2)cc1OC,-11,/,-2,-19,-1,53*
CCOC(=O)c1cccc(N/C=C/C(=O)c2ccc(OC)c(OC)c2)c1,-2,5,-16,1,-13,92*
Nc1cc(C(=O)O)c(N)c2c1C(=O)c1ccccc1C2=O,43*,-90,33,2,17,-24
O=C1C=CC(=O)c2c(O)c(CO)c(CO)c(O)c21,-7,-72,118*,-7,114*,-7
CCOC(=O)Nc1cc2c(c(N)n1)N=C(c1ccccc1)CN2,-47,28,-42,-36,53*,7

# Screens as filed in PubChem BioAssay.
